Assays:
[1] = biological target: T1, Prostaglandin G/H synthase 2 (Rattus norvegicus, UniProt P35355); assay: Inhibition of COX2 in rat abdominal macrophages assessed as PGE2 production pretreated for 30 mins followed by addition of 10 uM arachidonic acid as substrate for 20 mins by EIA
T1 sequence (P35355 whole entry): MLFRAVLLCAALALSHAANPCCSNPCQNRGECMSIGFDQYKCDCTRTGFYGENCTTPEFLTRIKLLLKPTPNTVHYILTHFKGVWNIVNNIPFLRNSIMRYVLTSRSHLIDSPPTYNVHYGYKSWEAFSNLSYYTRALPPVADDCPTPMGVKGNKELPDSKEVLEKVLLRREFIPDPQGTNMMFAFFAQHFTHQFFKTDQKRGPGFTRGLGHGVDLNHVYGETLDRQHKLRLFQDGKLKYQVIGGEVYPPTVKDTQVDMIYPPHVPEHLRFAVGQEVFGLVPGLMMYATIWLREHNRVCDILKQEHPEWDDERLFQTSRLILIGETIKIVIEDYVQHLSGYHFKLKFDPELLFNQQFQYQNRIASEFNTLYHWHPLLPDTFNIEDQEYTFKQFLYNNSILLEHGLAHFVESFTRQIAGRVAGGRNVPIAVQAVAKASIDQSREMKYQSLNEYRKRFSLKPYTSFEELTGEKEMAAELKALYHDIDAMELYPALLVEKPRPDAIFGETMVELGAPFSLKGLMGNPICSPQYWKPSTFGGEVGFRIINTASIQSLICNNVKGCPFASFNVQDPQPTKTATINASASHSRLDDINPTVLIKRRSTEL

[2] = biological target: T2, Polyunsaturated fatty acid 5-lipoxygenase (Rattus norvegicus, UniProt P12527); assay: Inhibition of 5-LOX in Sprague-Dawley rat leukocytes assessed as A23187 stimulated LTB4 production pretreated for 30 mins followed by addition of A23187 for 30 mins by EIA; assay type: cell-based
T2 sequence (P12527 whole entry): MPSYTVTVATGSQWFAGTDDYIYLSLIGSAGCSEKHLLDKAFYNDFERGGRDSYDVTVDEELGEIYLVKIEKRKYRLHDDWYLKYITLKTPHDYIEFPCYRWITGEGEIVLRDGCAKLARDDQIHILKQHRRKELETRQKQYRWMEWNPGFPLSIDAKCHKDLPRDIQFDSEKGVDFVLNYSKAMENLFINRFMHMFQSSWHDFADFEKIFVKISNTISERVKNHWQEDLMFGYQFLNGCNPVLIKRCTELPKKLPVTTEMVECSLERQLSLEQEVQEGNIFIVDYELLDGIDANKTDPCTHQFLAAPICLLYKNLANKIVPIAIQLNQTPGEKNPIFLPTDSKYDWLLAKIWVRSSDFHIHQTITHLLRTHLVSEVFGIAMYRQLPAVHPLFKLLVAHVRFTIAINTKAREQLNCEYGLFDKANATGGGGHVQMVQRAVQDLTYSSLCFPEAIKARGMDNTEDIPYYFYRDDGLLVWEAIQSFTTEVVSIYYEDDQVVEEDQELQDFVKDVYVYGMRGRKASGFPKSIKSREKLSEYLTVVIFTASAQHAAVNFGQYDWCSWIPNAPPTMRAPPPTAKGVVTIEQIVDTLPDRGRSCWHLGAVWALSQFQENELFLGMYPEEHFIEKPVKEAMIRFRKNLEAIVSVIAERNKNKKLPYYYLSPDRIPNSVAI
Summary of the method: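 Rat peritoneal leukocytes collected from Sprague-Dawley rats primed i.p. with 0.2% glycogen (20 mL/kg). Cells in Hanks solution plated at 1.0×10^6/well and held 10 min at 37 °C. Pretreated 30 min with L-cysteine (10 mM), indomethacin (1 mg/L) and compound or DMSO. A23187 added for 30 min. LTB4 in the clarified supernatant measured by EIA; % inhibition from OD; IC50 by Bliss method.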

[3] = Antiproliferative activity against human PC3 cells after 72 hrs by MTT assay; assay type: functional, cell-based; conditions: PC-3, 72 h
Summary of the method: (§1)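 Cells seeded at 5×10^4/well, grown 24 h at 37 °C in 5% CO₂, then exposed to compounds dissolved in DMSO at a range of concentrations for 72 h. MTT (5 mg/mL in PBS) added for 4 h, then OD read at 570 nm. IC50 taken from dose-response curves, mean ± S.D. of three independent experiments.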

[4] = Antiproliferative activity against human Caco2 cells after 72 hrs by MTT assay; assay type: functional, cell-based; conditions: Caco-2, 72 h; summary of the method: as §1
A549 = assay: Antiproliferative activity against human A549 cells after 72 hrs by MTT assay; assay type: functional, cell-based; conditions: A549, 72 h; summary of the method: as §1
[5] = Antiproliferative activity against mouse B16F10 cells after 72 hrs by MTT assay; assay type: functional, cell-based; conditions: B16-F10, 72 h; summary of the method: as §1

| IC50 [1] | IC50 [2] | IC50 (A549) | SMILES | IC50 [3] | IC50 [4] | IC50 [5] |
| --- | --- | --- | --- | --- | --- | --- |
| 0.85 µM | 1.11 µM |  | CC(=O)Oc1ccc(/C=C/C(=O)OCCSc2nc(-c3ccc(S(N)(=O)=O)cc3)n(-c3ccccc3)n2)cc1OC(C)=O |  |  |  |
| 0.58 µM | 0.84 µM |  | COc1cc(/C=C/C(=O)OCCSc2nc(-c3ccc(S(C)(=O)=O)cc3)n(-c3ccccc3)n2)ccc1O |  |  |  |
| 0.87 µM | 0.98 µM | 15 µM | COc1cc(/C=C/C(=O)OCCSc2nc(-c3ccc(S(C)(=O)=O)cc3)n(-c3ccc(C)cc3)n2)ccc1OC(C)=O | 15.5 µM | 14.1 µM | 15.3 µM |
| 0.23 µM | 0.92 µM | 9.65 µM | COc1cc(/C=C/C(=O)OCCSc2nc(-c3ccc(S(C)(=O)=O)cc3)n(-c3ccc(C(F)(F)F)cc3)n2)ccc1OC(C)=O | 9.81 µM | 10.8 µM | 10.5 µM |
| 0.39 µM | 1.06 µM | 12 µM | CC(=O)Oc1ccc(/C=C/C(=O)OCCSc2nc(-c3ccc(S(N)(=O)=O)cc3)n(-c3ccc(F)cc3)n2)cc1OC(C)=O | 9.84 µM | 11 µM | 11 µM |
| 0.24 µM | 0.92 µM | 9.61 µM | COc1cc(/C=C/C(=O)OCCSc2nc(-c3ccc(S(C)(=O)=O)cc3)n(-c3ccc(F)cc3)n2)ccc1OC(C)=O | 12.8 µM | 10.8 µM | 11.2 µM |
| 0.62 µM | 0.8 µM | 14.1 µM | NS(=O)(=O)c1ccc(-c2nc(SCCOC(=O)/C=C/c3ccc(O)c(O)c3)nn2-c2ccccc2)cc1 | 15 µM | 15 µM | 15 µM |
| 0.18 µM | 1.05 µM | 11.8 µM | CC(=O)Oc1ccc(/C=C/C(=O)OCCSc2nc(-c3ccc(S(C)(=O)=O)cc3)n(-c3ccc(F)cc3)n2)cc1OC(C)=O | 15.7 µM | 12.8 µM | 14.2 µM |
| 0.18 µM | 0.99 µM | 18.7 µM | CC(=O)Oc1ccc(/C=C/C(=O)NCCSc2nc(-c3ccc(S(N)(=O)=O)cc3)n(-c3ccc(Br)cc3)n2)cc1OC(C)=O | 17 µM | 16.7 µM | 15.2 µM |
| 0.37 µM | 0.79 µM | 11.2 µM | CS(=O)(=O)c1ccc(-c2nc(SCCCOC(=O)/C=C/c3ccc(O)c(O)c3)nn2-c2ccc(Br)cc2)cc1 | 12.3 µM | 12.4 µM | 13.1 µM |
| 0.31 µM | 1.05 µM |  | CC(=O)Oc1ccc(/C=C/C(=O)OCCSc2nc(-c3ccc(S(N)(=O)=O)cc3)n(-c3ccc(Br)cc3)n2)cc1OC(C)=O |  |  |  |
| 0.63 µM | 0.97 µM | 32.7 µM | CC(=O)Oc1ccc(/C=C/C(=O)NCCCSc2nc(-c3ccc(S(N)(=O)=O)cc3)n(-c3ccccc3)n2)cc1OC(C)=O | 35.2 µM | 31 µM | 29.1 µM |
| 0.62 µM | 0.96 µM |  | COc1cc(/C=C/C(=O)OCCSc2nc(-c3ccc(S(C)(=O)=O)cc3)n(-c3ccccc3)n2)ccc1OC(C)=O |  |  |  |
| 0.91 µM | 1.07 µM |  | CC(=O)Oc1ccc(/C=C/C(=O)OCCCSc2nc(-c3ccc(S(N)(=O)=O)cc3)n(-c3ccccc3)n2)cc1OC(C)=O |  |  |  |
| 0.19 µM | 1.06 µM | 10.2 µM | CC(=O)Oc1ccc(/C=C/C(=O)OCCSc2nc(-c3ccc(S(C)(=O)=O)cc3)n(-c3ccc(C(F)(F)F)cc3)n2)cc1OC(C)=O | 14.5 µM | 11.3 µM | 11.5 µM |
|  |  | > 100 µM | O=C(O)/C=C/c1ccc(O)c(O)c1 [CAFFEIC ACID] | > 100 µM | > 100 µM | > 100 µM |
| 0.24 µM | 0.99 µM | 23.3 µM | CC(=O)Oc1ccc(/C=C/C(=O)NCCCSc2nc(-c3ccc(S(C)(=O)=O)cc3)n(-c3ccc(Br)cc3)n2)cc1OC(C)=O | 23.9 µM | 26.1 µM | 16.4 µM |
|  |  | 9.72 µM | O=C(/C=C/c1ccc(O)c(O)c1)OCCc1ccccc1 [CAFFEIC ACID PHENETHYL ESTER] | 10.2 µM | 11.3 µM | 10.7 µM |
| 0.29 µM | 0.99 µM | 12.9 µM | CC(=O)Oc1ccc(/C=C/C(=O)OCCCSc2nc(-c3ccc(S(C)(=O)=O)cc3)n(-c3ccc(Br)cc3)n2)cc1OC(C)=O | 14.9 µM | 11.7 µM | 12.8 µM |
| 0.92 µM | 1.21 µM |  | CC(=O)Oc1ccc(/C=C/C(=O)OCCSc2nc(-c3ccc(S(C)(=O)=O)cc3)n(-c3ccccc3)n2)cc1OC(C)=O |  |  |  |
| 0.17 µM | 0.98 µM | 21.8 µM | CC(=O)Oc1ccc(/C=C/C(=O)NCCCSc2nc(-c3ccc(S(C)(=O)=O)cc3)n(-c3ccc(F)cc3)n2)cc1OC(C)=O | 17.6 µM | 20.8 µM | 15.2 µM |
| 0.67 µM | 0.85 µM | 13.8 µM | CS(=O)(=O)c1ccc(-c2nc(SCCOC(=O)/C=C/c3ccc(O)c(O)c3)nn2-c2ccccc2)cc1 | 14.6 µM | 14.8 µM | 15 µM |
| 0.67 µM | 1.28 µM | 19.7 µM | NS(=O)(=O)c1ccc(-c2nc(SCCOC(=O)/C=C/c3ccccc3)nn2-c2ccc(Br)cc2)cc1 | 20.1 µM | 20.9 µM | 21.2 µM |
| 0.29 µM | 0.94 µM | 11.1 µM | COc1cc(/C=C/C(=O)OCCSc2nc(-c3ccc(S(C)(=O)=O)cc3)n(-c3ccc(Br)cc3)n2)ccc1OC(C)=O | 13.1 µM | 12.1 µM | 12.4 µM |
| 0.64 µM | 0.77 µM |  | NS(=O)(=O)c1ccc(-c2nc(SCCCOC(=O)/C=C/c3ccc(O)c(O)c3)nn2-c2ccccc2)cc1 |  |  |  |
| 0.16 µM | 0.95 µM | 17 µM | CC(=O)Oc1ccc(/C=C/C(=O)NCCSc2nc(-c3ccc(S(C)(=O)=O)cc3)n(-c3ccc(F)cc3)n2)cc1OC(C)=O | 18 µM | 15.1 µM | 14.6 µM |
| 0.36 µM | 1.03 µM | 9.92 µM | CC(=O)Oc1ccc(/C=C/C(=O)OCCCSc2nc(-c3ccc(S(N)(=O)=O)cc3)n(-c3ccc(F)cc3)n2)cc1OC(C)=O | 10.5 µM | 11.5 µM | 10.9 µM |

Source: ChEMBL document CHEMBL3745688, “Discovery of novel hybrids of diaryl-1,2,4-triazoles and caffeic acid as dual inhibitors of cyclooxygenase-2 and 5-lipoxygenase for cancer therapy” (Eur J Med Chem, 2016)
